Measured values from ChEMBL document CHEMBL1177683, “Synthesis and pharmacological evaluation of pyrazine N-acylhydrazone derivatives designed as novel analgesic and anti-inflammatory drug candidates” (2010).
Calls of active or inactive are those of the source. The calls are words filed in the database; no cut-off is given here.

Assays:
Mus musculus [1] = assay: Antiedematogenic activity in Swiss mouse assessed as decrease of capsaicin-induced ear edema weight at 100 umol/kg, po administered 40 mins before capsaicin challenge measured after 30 mins relative to control; design: scale not given: the % may be the effect or the level left
Mus musculus [2] = assay: Analgesic activity in Swiss mouse assessed as increase in latency of paw licking at 100 umol/kg, po after 120 mins measured for 60 seconds by hot plate test (reference value: 5.6 +/- 0.5 seconds); assay type: functional
Mus musculus [3] = assay: Analgesic activity against formalin-induced acute pain in Swiss mouse assessed as decrease of time spent in paw licking at 100 umol/kg, po administered 40 mins before formalin challenge measured for 0 to 5 mins; assay type: functional, organism-based
Outline: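 Male or female adult Swiss mice (20–30 g, 6–8 weeks), groups of 6, dosed orally in arabic gum vehicle (10 mL/kg) 40 min before 20 µL of 2.5% formalin (0.92% formaldehyde in saline) into ventral surface of right hind paw. Paw-licking time recorded 0–5 min (neurogenic phase) after injection; mean ± S.E.M. versus vehicle controls, ANOVA with Dunnett test.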

Mus musculus [4] = assay: Analgesic activity in Swiss mouse assessed as increase in latency of paw licking at 100 umol/kg, po after 150 mins measured for 60 seconds by hot plate test (reference value: 5.1 +/- 0.4 seconds); assay type: functional
Mus musculus [5] = assay: Analgesic activity in Swiss mouse assessed as increase in latency of paw licking at 100 umol/kg, po after 90 mins measured for 60 seconds by hot plate test (reference value: 5.9 +/- 0.8 seconds); assay type: functional
Mus musculus [6] = assay: Antinociceptive activity in Swiss mouse assessed as inhibition of acetic acid-induced abdominal constrictions at 100 umol/kg, po administered 40 mins before acetic acid challenge measured for 25 mins relative to control; assay type: functional; conditions: Abdomen
Outline: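 Mice were dosed at 100 µmol/kg po in arabic gum (10 mL/kg), 40 min before 0.6% v/v acetic acid ip (0.1 mL/10 g). Writhes (abdominal contraction, pelvic rotation, hind-limb extension) were counted for 20 min starting 5 min post-injection. Results are expressed as % inhibition versus vehicle controls. Groups of 6 (control 10), ANOVA/Dunnett.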

Mus musculus [7] = assay: Antiedematogenic activity in Swiss mouse assessed as inhibition of capsaicin-induced ear edema at 100 umol/kg, po administered 40 mins before capsaicin challenge measured after 30 mins relative to control
Mus musculus [8] = assay: Analgesic activity in Swiss mouse assessed as increase in latency of paw licking at 100 umol/kg, po after 60 mins measured for 60 seconds by hot plate test (reference value: 4.9 +/- 0.5 seconds); assay type: functional
Mus musculus [9] = assay: Analgesic activity against formalin-induced acute pain in Swiss mouse assessed inhibition of nociception at 100 umol/kg, po administered 40 mins before formalin challenge measured for 15 to 30 mins relative to control; assay type: functional
Outline: (§1)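 Mice, 6 per group, received 20 µL of 2.5% formalin (0.92% formaldehyde in saline) into the ventral surface of the right hind paw. Dosing was 100 µmol/kg po in arabic gum vehicle (10 mL/kg), 40 min beforehand. Time spent licking the injected paw was recorded over 0–5 min (neurogenic phase) and 15–30 min (inflammatory phase). Data are mean ± S.E.M., ANOVA/Dunnett versus vehicle.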

Rattus norvegicus [10] = assay: Antiinflammatory effect in complete Freund's adjuvant-induced Wistar rat arthritis model assessed as inhibition of paw edema at 100 umol/kg, po daily once administered on day 14 post adjuvant challenge measured on day 21 post adjuvant challenge; assay type: functional, organism-based
Outline: (§2)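 Wistar rats (130–170 g) received 0.1 mL complete Freund's adjuvant into the right paw. On day 13, arthritic rats were grouped (n=6) with matched scores. Dosing was 100 µmol/kg po daily from day 14 to 21, with arabic gum vehicle (10 mL/kg) for controls. Paw volume was measured by […] on days 1 and 14–21. Data are mean ± S.E.M., ANOVA/Dunnett.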

Rattus norvegicus [11] = assay: Antiinflammatory effect in complete Freund's adjuvant-induced Wistar rat arthritis model assessed as inhibition of paw edema at 100 umol/kg, po daily once administered on day 14 post adjuvant challenge measured on day 16 post adjuvant challenge; assay type: functional, organism-based
Outline: as §2

Rattus norvegicus [12] = assay: Antiinflammatory effect in complete Freund's adjuvant-induced Wistar rat arthritis model assessed as inhibition of paw edema at 100 umol/kg, po daily once administered on day 14 post adjuvant challenge measured on day 17 post adjuvant challenge; assay type: functional, organism-based
Outline: as §2

Mus musculus [13] = assay: Analgesic activity against formalin-induced acute pain in Swiss mouse assessed as decrease of time spent in paw licking at 100 umol/kg, po administered 40 mins before formalin challenge measured for 15 to 30 mins; assay type: functional, organism-based
Outline: as §1

Mus musculus [14] = assay: Analgesic activity in Swiss mouse assessed as increase in latency of paw licking at 15 umol/kg, ip after 90 mins measured for 60 seconds by hot plate test (reference value: 5.9 +/- 0.8 seconds); assay type: functional
Mus musculus [15] = assay: Analgesic activity in Swiss mouse assessed as increase in latency of paw licking at 15 umol/kg, ip after 150 mins measured for 60 seconds by hot plate test (reference value: 5.1 +/- 0.4 seconds); assay type: functional
Mus musculus [16] = assay: Analgesic activity in Swiss mouse assessed as increase in latency of paw licking at 15 umol/kg, ip after 60 mins measured for 60 seconds by hot plate test (reference value: 4.9 +/- 0.5 seconds); assay type: functional
Mus musculus [17] = assay: Analgesic activity in Swiss mouse assessed as increase in latency of paw licking at 15 umol/kg, ip after 120 mins measured for 60 seconds by hot plate test (reference value: 5.6 +/- 0.5 seconds); assay type: functional

Compound	Activity (Mus musculus [1])	Time (Mus musculus [2])	Activity (Mus musculus [3])	Time (Mus musculus [4])	Time (Mus musculus [5])	inhibition in vivo at 100 µmol/kg (Mus musculus [6])	inhibition in vivo at 100 µmol/kg (Mus musculus [7])	Time (Mus musculus [8])	inhibition in vivo at 100 µmol/kg (Mus musculus [9])	Activity (Rattus norvegicus [10])	Activity (Rattus norvegicus [11])	Activity (Rattus norvegicus [12])	Activity (Mus musculus [13])	Time (Mus musculus [14])	Time (Mus musculus [15])	Time (Mus musculus [16])	Time (Mus musculus [17])
O=C(N/N=C/c1ccccc1O)c1cnccn1	33.9%	6.4 s	Active	5.2 s	5.2 s	73.1%	42%	4 s	16.2%								
O=C1CCC(N2C(=O)c3ccccc3C2=O)C(=O)N1 (stereo unspecified) [THALIDOMIDE]	46.6%	6.8 s		5.9 s	7.5 s	73.3%	25.2%	4.8 s	66.7%	Active	Active	Active					
COc1cc(/C=N/NC(=O)c2cnccn2)cc(OC)c1OC	17.6%	4.3 s		5.3 s	4.8 s	97.1%	70%	4 s	86%	Active	Active	Active	Active				
CN1CC[C@]23c4c5ccc(O)c4O[C@H]2[C@@H](O)C=C[C@H]3[C@H]1C5 [MORPHINE]														10.3 s	9.7 s	12.8 s	9.7 s
